These results are taken from paper PMC12023741 (RSC Advances, 2025).

Structures are written as SMILES.

Data set [1] can be described thus: DPPH free radical scavenging. The data set is classed as biochemical. The settings on record: read-out: DPPH scavenging activity IC50; stable DPPH radical; mean ± SE, n = 3. In short, it runs like this:
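Radical-scavenging capacity of the test compounds toward DPPH was measured by a modified Zheleva-Dimitrova procedure. Scavenging activity was recorded and IC50 values were derived from it. Data are mean ± SE, n = 3.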
On the technique in general: The DPPH test is a chemical assay of radical scavenging.

In data set [2] the test system is HepG2 cell line. Briefly: MTT assay, HepG2. The data set is classed as cell-based. The settings on record: for antitumor effect (in words): HepG2, MTT assay, compared to DOX.
Data set [3] concerns MCF-7 cell line. Briefly: MTT assay, MCF-7. It counts as cell-based. Particulars: for antitumor effect (in words): MCF-7, MTT assay, compared to DOX.
Data set [4] relates to HCT-116 cell line. Put plainly: MTT assay, HCT-116. The data set is classed as cell-based. The settings on record: for antitumor effect (in words): HCT-116, MTT assay, compared to DOX.
The subject of data set [5] is WI-38 normal cells (human lung fibroblast). Put plainly: MTT assay, WI-38 normal cells. It counts as cell-based. For orientation: Tetrazolium assays rely on reduction of a dye to a coloured formazan, in cell work by metabolically active cells.

A word on the IC50: it is the concentration at which inhibition is half-maximal.

Turning to `O=C1O[C@H]([C@@H](O)CO)C(O)=C1O` [L-ascorbic acid, reference compound], the IC50 in data set [1] stood at 16.81 ± 0.1 µM.
As for `NC1=NN(c2ccccc2)C(=O)C1/N=N/c1ccc(C(=O)/C=C/c2ccc(O)cc2)cc1` (stereo not drawn) [Compound 3c, 5-Amino-4-((E)-(4-((E)-3-(4-hydroxyphenyl)acryloyl)phenyl)diazenyl)-2-phenyl-2,4-dihydro-3H-pyrazol-3-one], the “antitumor effect (in words)” value in data set [2], in data set [3] and in data set [4] was “weak effect” in each case. Besides, in data set [1], the half-inhibitory concentration (IC50) was found to be 94.18 ± 0.45 µM.
In the case of `COc1cc(/C=C/C(=O)c2ccc(/N=N/C3C(=O)N(c4ccccc4)N=C3N)cc2)ccc1O` (stereo not drawn) [Compound 3b, 5-Amino-4-((E)-(4-((E)-3-(4-hydroxy-3-methoxyphenyl)acryloyl)phenyl)diazenyl)-2-phenyl-2,4-dihydro-3H-pyrazol-3-one], the half-maximal inhibitory concentration (IC50) in data set [2] (Homo sapiens, HepG2) was found to be 5.03 ± 0.4 µM; in data set [3] (Homo sapiens, MCF7), 3.92 ± 0.2 µM; in data set [1] it was 19.95 ± 0.14 µM; in data set [4] (Homo sapiens, HCT-116) it was 6.34 ± 0.5 µM. In data set [5], the “cytotoxic effect on normal cells (in words)” value was “safe toxic profile on normal cells”.
Turning to `CN(C)c1ccc(/C=C/C(=O)c2ccc(/N=N\C3C(=O)N(c4ccccc4)N=C3N)cc2)cc1` (stereo not drawn) [Compound 3e, 5-Amino-4-((Z)-(4-((E)-3-(4-(dimethylamino)phenyl)acryloyl)phenyl)diazenyl)-2-phenyl-2,4-dihydro-3H-pyrazol-3-one], the “antitumor effect (in words)” value in data set [2], in data set [3] and in data set [4] was “moderate effect” in each case. Besides, the IC50 in data set [1] is 32.79 ± 0.21 µM.
For the compound `NC1=NN(c2ccccc2)C(=O)C1/N=N/c1ccc(C(=O)/C=C/C=C/c2ccccc2)cc1` (stereo not drawn) [Compound 3g, 5-Amino-2-phenyl-4-((E)-(4-((2E,4E)-5-phenylpenta-2,4-dienoyl)phenyl)diazenyl)-2,4-dihydro-3H-pyrazol-3-one], the “antitumor effect (in words)” value in data set [2], in data set [3] and in data set [4] was “weak effect” in each case. In data set [1], the concentration for half-maximal inhibition (IC50) was found to be 73.63 ± 0.39 µM.
On to `NC1=NN(c2ccccc2)C(=O)C1/N=N/c1ccc(C(=O)C=Cc2ccco2)cc1` (stereo not drawn) [Compound 3f, (E)-3-Amino-4-((4-(3-(furan-2-yl)acryloyl)phenyl)diazenyl)-1-phenyl-1H-pyrazol-5(4H)-one], for which the “antitumor effect (in words)” value in data set [2], in data set [3] and in data set [4] was “impressive antitumor effects” in each case. In addition, in data set [1], the IC50 is 27.25 ± 0.19 µM.
For the compound `NC1=NN(c2ccccc2)C(=O)C1/N=N/c1ccc(C(=O)C=Cc2ccccc2)cc1` (stereo not drawn) [Compound 3a, 5-Amino-4-((E)-(4-cinnamoylphenyl)diazenyl)-2-phenyl-2,4-dihydro-3H-pyrazol-3-one], the “antitumor effect (in words)” value in data set [2], in data set [3] and in data set [4] was “impressive antitumor effects” each time. In addition, the half-inhibitory concentration (IC50) in data set [1] was found to be 21.4 ± 0.17 µM.
Regarding `NC1=NN(c2ccccc2)C(=O)C1/N=N/c1ccc(C(=O)/C=C/c2ccccc2O)cc1` (stereo not drawn) [Compound 3d, 5-Amino-4-((E)-(4-((E)-3-(2-hydroxyphenyl)acryloyl)phenyl)diazenyl)-2-phenyl-2,4-dihydro-3H-pyrazol-3-one], the “antitumor effect (in words)” value in data set [2], in data set [3] and in data set [4] was “moderate effect” throughout. For the same compound, the IC50 in data set [1] was found to be 48.59 ± 0.28 µM.
